Test results taken from PMC4317570 (Cell metabolism, 2015).
Blank lines part the entries; values can stand above or below the molecule they belong to.

Tests used:
RORγ LBD [1] = assay: Competition binding with fluorescein-labeled 25-hydroxycholesterol; conditions: recombinant RORγ
[2] = system: RORγ reporter activity in U937ROR cells; type: cell-based; conditions: media supplemented with exogenous cholesterol
[3] = system: RORγ reporter activity in SXLT cells; assay: Full length RORγ reporter; type: cell-based; conditions: media supplemented with compound, Fdft1-/- SXLT cells
How it was run: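 Fdft1−/− SXLT cells are transfected with a full-length RORγ construct driving a firefly luciferase reporter from an endogenous Il-23r enhancer element. Test compound is added to the medium, and luciferase activity is read. Data are technical triplicates ± standard deviation, representative of n=4 experiments. Comparison is by two-tailed unpaired Student's t-test on aggregated experiments.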

RORγ [4] = molecular target: T1, RORγ (Mus musculus, UniProt P51450); assay: RORγ reporter assay in mammalian cells; type: cell-based; conditions: mammalian cells (HEK293T)
T1 sequence (P51450 267-516 limits assumed): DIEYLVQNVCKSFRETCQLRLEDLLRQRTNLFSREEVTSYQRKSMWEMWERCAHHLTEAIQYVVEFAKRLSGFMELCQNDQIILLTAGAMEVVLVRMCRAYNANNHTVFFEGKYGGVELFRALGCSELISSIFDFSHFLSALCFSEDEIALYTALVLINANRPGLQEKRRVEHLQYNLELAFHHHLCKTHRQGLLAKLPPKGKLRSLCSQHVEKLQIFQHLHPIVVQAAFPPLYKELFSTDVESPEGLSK
How it was run: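 HEK293T cells are co-transfected with a RORγ-gal4 fusion plus a GAL4 UAS firefly luciferase reporter (luc2p) and exposed to test compound. Luciferase activity is the read-out. Data are averages of technical triplicates ± standard deviation, representative of n=6 experiments. Statistics use two-tailed unpaired Student's t-test on aggregated experiments.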

[5] = system: Sc4mol-/- naïve CD4+ T cells; assay: Th17 cell polarization of RORγt-cre Sc4mol-/- naïve CD4+ T cells; type: cell-based, mouse
RORγ LBD [6] = assay: CD thermal denaturation of RORγ LBD, apo vs holo; type: binding; conditions: holo vs apo receptor
RORγ LBD [7] = assay: Fluorescein-NCOA2 coactivator peptide recruitment, fluorescence polarization; type: biochemical; conditions: fluoresceinated NCOA2 peptide, holo vs apo receptor
RORγ [8] = molecular target: RORγ (Mus musculus, UniProt P51450); assay: RORγ-gal4/UAS luciferase reporter in insect cells grown in sterol-free CDM; type: cell-based
How it was run: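 Drosophila Kc167 cells are kept in continuous culture in lipid-free chemically defined medium: 40% Grace's medium, 10% Murashige–Skoog micronutrients, 1% NEAS, 1 mM pyruvate, 2% ITS-A and 1% Pluronic F-68. Cells are transiently transfected with RORγ-gal4 plus a UAS luc2p firefly luciferase reporter (minimal hsp70 promoter), then treated with test compound. EC50 is derived from reporter activity. Each compound is tested at least twice in technical triplicates ± standard deviation.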

Binding to RORγ (RORγ LBD [1]): bind very weakly if at all
Compound: CC(C)=CCC[C@@H](C)[C@H]1CC[C@H]2C3=C(CC[C@]12C)[C@@]1(C)CCC(O)C(C)(C)C1CC3 (stereo partly drawn) [T-MAS, 4α,4β-dimethyl-cholesta-8,24-dien-3-ol]

Compound: C=CCN(C)CCCCCCOc1ccc(C(=O)c2ccc(Br)cc2)c(F)c1.O=C(O)/C=C/C(=O)O [Ro 48-8071 fumarate]
RORγ reporter activity in U937ROR cells [2]: inhibited in a dose dependent fashion

Compound: CC(C)=CCC/C(C)=C/CC/C(C)=C/CC/C=C(\C)CC/C=C(\C)CCC=C(C)C [squalene]
Rescue of full length RORγ reporter activity in SXLT cells [3]: partially rescue

RORγ reporter activity in mammalian cells (RORγ [4]): no activity
Compound: CC(C)=CCCC(C)C1CCC2(C)C3=CCC4C(C)(CO)C(O)CCC4(C)C3CCC12C (stereo not drawn) [4α–hydroxymethyl,4β,14α-dimethyl-cholesta-7,24-dien-3-ol]

Compound: CC(C)CCC[C@@H](C)[C@H]1CC[C@H]2[C@@H]3CC=C4C[C@@H](O)CC[C@]4(C)[C@H]3CC[C@]12C [cholesterol, reference compound]
Th17 polarization defect of Sc4mol-/- T cells ([5]; supplementation of media): could not be alleviated

RORγ reporter activity in mammalian cells (RORγ [4]): weak agonist
Compound: CC(C)=CCC[C@@H](C)[C@H]1CC=C2C3=C(CC[C@@]21C)[C@@]1(C)CCC(O)C(C)(C)C1CC3 (stereo partly drawn) [FF-MAS, 4α,4β-dimethyl-cholesta-8,14,24-trien-3-ol, reference compound]

Compound: CC(C)=CCC[C@@H](C)[C@H]1CC[C@H]2C3=C(CC[C@]12C)[C@@]1(C)CCC(O)[C@@](C)(C(=O)O)C1CC3 (stereo partly drawn) [4ACD8, 4α–carboxy, 4β-methyl-cholesta-8,24-dien-3-ol]
RORγ reporter activity in mammalian cells (RORγ [4]): specific agonist activity
Thermal stability of the RORγ LBD (RORγ LBD [6]): increased the thermal stability
Co-activator peptide recruitment to RORγ (RORγ LBD [7]): promoted co-activator peptide recruitment
Th17 cell differentiation in Sc4mol-/- naïve CD4+ T cells ([5]; 1 μM added to media): rescues Th17 cell differentiation

Compound: CC(C)=CCC[C@@H](C)[C@H]1CC[C@@]2(C)C3=C(CC[C@]12C)[C@@]1(C)CC[C@H](O)C(C)(C)[C@@H]1CC3 [lanosterol, 14α,4α,4β-trimethyl-cholesta-8,24-dien-3-ol]
RORγ reporter activity in insect cells (RORγ [8]; higher concentrations): significant RORγ reporter activity
RORγ reporter activity in insect cells (RORγ [8]; physiological concentrations (1 μM)): little to no activity

Compound: CC(C)CCC[C@@H](C)[C@H]1CC[C@H]2C3=CCC4[C@H](C(=O)O)[C@@H](O)CC[C@]4(C)[C@H]3CC[C@]12C (stereo partly drawn) [4ACD7, 4α-carboxy-cholest-7-en-3β-ol]
Thermal stability of the RORγ LBD (RORγ LBD [6]): increase stability
Co-activator peptide recruitment to RORγ (RORγ LBD [7]): promote the recruitment

Compound: CC[C@H](C)C(=O)O[C@H]1C[C@@H](C)C=C2C=C[C@H](C)[C@H](CC[C@@H]3C[C@@H](O)CC(=O)O3)[C@H]21 [lovastatin]
RORγ reporter activity in U937ROR cells [2]: inhibited in a dose dependent fashion

Compound: CC(C)=CCC[C@@H](C)[C@H]1CC[C@@]2(C)C3=CCC4[C@](C)(C=O)C(O)CC[C@]4(C)[C@H]3CC[C@]12C (stereo partly drawn) [4α–formyl,4β,14α-dimethyl-cholesta-7,24-dien-3-ol]
RORγ reporter activity in mammalian cells (RORγ [4]): no activity
EC50 (RORγ [8]): 150 to 500 nM
